Assay results: ChEMBL document CHEMBL1124774, “Synthesis and biological activity of some derivatives of rifamycin P” (1990)

Legend:
[1] = system: Escherichia coli; test: In vitro antibacterial activity of compound against Escherichia coli SKF 12140; format: functional
[2] = system: Klebsiella pneumoniae; test: In vitro antibacterial activity of compound against Klebsiella pneumoniae ISM; format: functional
[3] = system: Mycobacterium scrofulaceum; test: In vitro activity of compound against slowly growing Mycobacterium scrofulaceum 1292; format: functional
How it was run: (§1)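 Medium was Middlebrook 7H10 agar with 2% glycerol and 10% OADC. Organisms from Loevenstein-Jensen slants were grown in 7H9 broth with 0.5% Tween and 10% OADC, adjusted to McFarland no. 1, and spotted with a multipoint inoculator. Sealed plates were incubated at 22, 30 or 37 °C for 4-20 days depending on strain.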

[4] = system: Mycobacterium scrofulaceum; test: In vitro activity of compound against slowly growing Mycobacterium scrofulaceum 1293; format: functional; how it was run: as §1
[5] = system: Mycobacterium scrofulaceum; test: In vitro activity of compound against slowly growing Mycobacterium scrofulaceum 1297; format: functional; how it was run: as §1
[6] = system: Mycobacterium scrofulaceum; test: In vitro activity of compound against slowly growing Mycobacterium scrofulaceum 1301; format: functional; how it was run: as §1
[7] = system: Mycolicibacterium smegmatis; test: In vitro activity of compound against rapidly growing Mycobacterium smegmatis 139; format: functional; how it was run: as §1
[8] = system: Mycolicibacterium smegmatis; test: In vitro activity of compound against rapidly growing Mycobacterium smegmatis 1442; format: functional; how it was run: as §1
[9] = system: Mycolicibacterium smegmatis; test: In vitro activity of compound against rapidly growing Mycobacterium smegmatis 31; format: functional; how it was run: as §1
[10] = system: Mycobacterium xenopi; test: In vitro activity compound against slowly growing Mycobacterium xenopi 1446; format: functional; how it was run: as §1
[11] = system: Mycobacterium xenopi; test: In vitro activity of compound against slowly growing Mycobacterium xenopi 554; format: functional; how it was run: as §1
[12] = system: Mycobacterium xenopi; test: In vitro activity of compound against slowly growing Mycobacterium xenopi 555; format: functional; how it was run: as §1
[13] = system: Mycolicibacterium phlei; test: In vitro activity of compound against rapidly growing Mycobacterium phlei 141; format: functional; how it was run: as §1
[14] = system: Mycolicibacterium phlei; test: In vitro activity of compound against rapidly growing Mycobacterium phlei 1283; format: functional; how it was run: as §1
[15] = system: Mycolicibacterium phlei; test: In vitro activity of compound against rapidly growing Mycobacterium phlei 1289; format: functional; how it was run: as §1
[16] = system: Mycobacterium kansasii; test: In vitro activity of compound against slowly growing Mycobacterium kansasii 1299; format: functional; how it was run: as §1
[17] = system: Mycobacterium marinum; test: In vitro activity of compound against slowly growing Mycobacterium marinum 1388; format: functional; how it was run: as §1
[18] = system: Mycobacterium marinum; test: In vitro activity of compound against slowly growing Mycobacterium marinum 1390; format: functional; how it was run: as §1
[19] = system: Mycobacterium marinum; test: In vitro activity of compound against slowly growing Mycobacterium marinum 1391; format: functional; how it was run: as §1
[20] = system: Mycolicibacterium fortuitum; test: In vitro activity of compound against rapidly growing Mycobacterium fortuitum 114; format: functional; how it was run: as §1
[21] = system: Mycolicibacterium fortuitum; test: In vitro activity of compound against rapidly growing Mycobacterium fortuitum 1285; format: functional; how it was run: as §1
[22] = system: Mycolicibacterium fortuitum; test: In vitro activity of compound against rapidly growing Mycobacterium fortuitum 1287; format: functional; how it was run: as §1
[23] = system: Mycolicibacterium fortuitum; test: In vitro activity compound against rapidly growing Mycobacterium fortuitum 1302; format: functional; how it was run: as §1
[24] = system: Mycolicibacterium fortuitum; test: In vitro activity of compound against rapidly growing Mycobacterium fortuitum 140; format: functional; how it was run: as §1
[25] = system: Mycolicibacterium fortuitum; test: In vitro activity compound against rapidly growing Mycobacterium fortuitum 1440; format: functional; how it was run: as §1
[26] = system: Mycolicibacterium fortuitum; test: In vitro activity of compound against rapidly growing Mycobacterium fortuitum 646; format: functional; how it was run: as §1
[27] = system: Mycolicibacterium fortuitum; test: In vitro activity of compound against rapidly growing Mycobacterium fortuitum 726; format: functional; how it was run: as §1
[28] = system: Mycobacterium gordonae; test: In vitro activity of compound against slowly growing Mycobacterium gordonae 1294; format: functional; how it was run: as §1
[29] = system: Mycobacterium gordonae; test: In vitro activity of compound against slowly growing Mycobacterium gordonae 1441; format: functional; how it was run: as §1
[30] = system: Mycobacterium kansasii; test: In vitro activity of compound against slowly growing Mycobacterium kansasii 1291; format: functional; how it was run: as §1
[31] = system: Mycobacterium kansasii; test: In vitro activity of compound against slowly growing Mycobacterium kansasii 1298; format: functional; how it was run: as §1
[32] = system: Mycolicibacterium flavescens; test: In vitro activity of compound against rapidly growing Mycobacterium flavescens 1284; format: functional; how it was run: as §1
[33] = system: Mycolicibacterium flavescens; test: In vitro activity of compound against rapidly growing Mycobacterium flavescens 1286; format: functional; how it was run: as §1
[34] = system: Mycobacterium marinum; test: In vitro activity of compound against slowly growing Mycobacterium marinum 1392 h; format: functional; how it was run: as §1
[35] = system: Mycobacterium marinum; test: In vitro activity of compound against slowly growing Mycobacterium marinum 1393; format: functional; how it was run: as §1
[36] = system: Mycobacterium marinum; test: In vitro activity of compound against slowly growing Mycobacterium marinum 1394; format: functional; how it was run: as §1
[37] = system: Mycobacterium marinum; test: In vitro activity of compound against slowly growing Mycobacterium marinum 1447; format: functional; how it was run: as §1
[38] = system: Mycobacterium tuberculosis; test: In vitro antibacterial activity of compound against Mycobacterium tuberculosis H37Rv ATCC 9660; format: functional
[39] = system: Mycobacteroides chelonae; test: In vitro activity of compound against rapidly growing Mycobacterium chelonae 1443; format: functional; how it was run: as §1
[40] = system: Mycobacterium avium; test: 50% inhibition of the 20 Mycobacterium (MAC) avium complex clinical isolates; format: functional
How it was run: (§2)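 Agar-dilution MICs, 2-fold dilutions over 128-0.0001 μg/mL, on Middlebrook 7H10 agar with 2% glycerol and 10% OADC. Organisms from Loevenstein-Jensen slants were grown in 7H9 broth with 0.5% Tween and 10% OADC, adjusted to McFarland no. 1, and spotted with a multipoint inoculator. Plates were sealed and incubated at 22, 30 or 37 °C for 4-20 days depending on strain.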

[41] = system: Mycobacterium avium; test: Minimum inhibitory concentration of compound against 20 Mycobacterium avium complex (MAC) clinical isolates; format: functional; how it was run: as §2
[42] = system: Neisseria gonorrhoeae; test: In vitro antibacterial activity of compound against Neisseria gonorrhoeae ISM 68/126; format: functional
[43] = system: Pseudomonas aeruginosa; test: In vitro antibacterial activity of compound against Pseudomonas aeruginosa ATCC 10145; format: functional
How it was run: (§3)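 Twofold microdilution MIC in Iso-Sensitest broth over 128-0.0001 µg/mL. Inoculum was 10^4 cfu/mL, with incubation at 37 °C for 18-24 h.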

[44] = system: Proteus vulgaris; test: In vitro antibacterial activity of compound against Proteus vulgaris X19H ATCC 881; format: functional
[45] = system: Staphylococcus epidermidis; test: In vitro antibacterial activity of compound against Staphylococcus epidermidis ATCC 12228; format: functional; how it was run: as §3
[46] = system: Streptococcus pyogenes; test: In vitro antibacterial activity of compound against Streptococcus pyogenes C 203 SKF 13400; format: functional
How it was run: (§4)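 Streptococcal MICs were run by twofold microdilution in Todd-Hewitt broth over 128-0.0001 µg/mL. Inoculum was 10^4 cfu/mL, with incubation at 37 °C for 18-24 h.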

[47] = system: Staphylococcus aureus; test: In vitro antibacterial activity of compound against Staphylococcus aureus Tour L 165; format: functional; how it was run: as §3
[48] = system: Streptococcus pneumoniae; test: In vitro antibacterial activity of compound against Streptococcus pneumoniae UC 41; format: functional; how it was run: as §4
[49] = system: Enterococcus faecalis; test: In vitro antibacterial activity of compound against Streptococcus faecalis ATCC 7080.; format: functional; how it was run: as §3
[50] = system: Mycolicibacterium fortuitum; test: In vitro activity of compound against rapidly growing Mycobacterium fortuitum 645; format: functional; how it was run: as §1
[51] = system: Haemophilus influenzae; test: In vitro antibacterial activity of compound against Haemophilus influenzae ATCC 19418; format: functional
[52] = system: Mycobacterium xenopi; test: In vitro activity of compound against slowly growing Mycobacterium xenopi 556; format: functional; how it was run: as §1
[53] = system: Mycobacterium xenopi; test: In vitro activity of compound against slowl growingy Mycobacterium xenopi 555; format: functional; how it was run: as §1
[54] = system: Mycobacterium kansasii; test: In vitro activity compound against slowly growing Mycobacterium kansasii 1298; format: functional; how it was run: as §1
[55] = system: Mycobacterium kansasii; test: In vitro activity compound against slowly growing Mycobacterium kansasii 1291; format: functional; how it was run: as §1
[56] = system: Staphylococcus aureus; test: Activity in the murine model (OS route) of Staphylococcus aureus tour septicemia; format: functional
How it was run: (§5)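 Male and female CD1 mice (18-22 g) were infected ip with S. aureus Tour. The challenge was set so untreated mice died within 48 h. Groups were five mice, dosed once daily for 3 days starting immediately after infection. ED50 was calculated on day 10 from the percentage surviving at each dose.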

[57] = system: Staphylococcus aureus; test: Activity in the murine model (subcutaneous route) of Staphylococcus aureus tour septicemia; format: functional; details: sc; how it was run: as §5
[58] = system: Streptococcus pyogenes; test: Inhibitory concentration of compound against Streptococcus pyogenus septicemia in the mouse, administarted in OS route; format: functional
How it was run: (§6)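 Male and female CD1 mice (18-22 g) were infected ip with S. pyogenes C203, with the challenge set so untreated mice died within 48 h. Groups of five received a single treatment immediately after infection. ED50 was calculated from the percentage surviving at each dose on day 10.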

[59] = system: Streptococcus pyogenes; test: Inhibitory concentration of compound against Streptococcus pyogenus septicemia in the mouse, administarted in subcutaneous route; format: functional; details: sc; how it was run: as §6
[60] = system: Streptococcus pyogenes; test: Minimum inhibitory concentration of compound against Streptococcus pyogenus septicemia in the mouse; format: functional
[61] = system: Mycobacteroides chelonae; test: In vitro activity of compound against rapidly growing Mycobacterium chelonae 1443

COC1/C=C/OC2(C)Oc3c(C)c(O)c4c(O)c(c5c(c4c3C2=O)=NC2(CCN(CC(C)C)CC2)N=5)NC(=O)/C(C)=C\C=C\C(C)C(O)C(C)C(O)C(C)C(OC(C)=O)C1C (stereo not drawn)
4 µg/mL: MIC50 [7] | MIC50 [8] | MIC50 [9] | MIC50 [21] | MIC50 [24]
8 µg/mL: MIC50 [20] | MIC50 [26] | MIC50 [32] | MIC [43]
16 µg/mL: MIC [1] | MIC [2] | MIC50 [25] | MIC50 [27] | MIC [44]
0.061 µg/mL: MIC50 [13]
1 µg/mL: MIC50 [18] | MIC50 [22] | MIC50 [23] | MIC50 [29] | MIC50 [30] | MIC50 [40] | MIC50 [50]
0.008 µg/mL: MIC [38]
0.5 µg/mL: MIC50 [16] | MIC50 [28] | MIC [42]
0.016 µg/mL: MIC50 [14]
0.063 µg/mL: MIC50 [5] | MIC50 [31] | MIC50 [33] | MIC [47]
0.125 µg/mL: MIC50 [10] | MIC50 [11] | MIC50 [12] | MIC [51] | MIC50 [52]
0.032 µg/mL: MIC50 [3] | MIC50 [4] | MIC [45] | MIC [46] | MIC [48]
0.25 µg/mL: MIC50 [17] | MIC50 [19] | MIC50 [34] | MIC50 [35] | MIC50 [36] | MIC50 [37] | MIC50 [41]
2 µg/mL: MIC50 [6] | MIC50 [15] | MIC [49]
32 µg/mL: MIC50 [39]

CO[C@H]1/C=C/O[C@@]2(C)Oc3c(C)c(O)c4c(O)c(c(/C=N/N5CCN(C)CC5)c(O)c4c3C2=O)NC(=O)/C(C)=C\C=C\[C@H](C)[C@H](O)[C@@H](C)[C@@H](O)[C@@H](C)[C@H](OC(C)=O)[C@@H]1C [RIFAMPIN]
0.09 mg/kg: ED50 [57]
0.125 µg/mL: MIC [5] | MIC [54] | MIC [42] | MIC [51]
0.063 µg/mL: MIC [3] | MIC [4] | MIC [60] | MIC [46] | MIC [48]
16 µg/mL: MIC [2] | MIC [55] | MIC50 [40]
1 µg/mL: MIC [10] | MIC [11] | MIC [53] | MIC [17] | MIC [23] | MIC [37] | MIC [49] | MIC [52]
4 µg/mL: MIC [21] | MIC [29] | MIC [50]
32 µg/mL: MIC [27]
8 µg/mL: MIC [1] | MIC [6] | MIC [15] | MIC [16] | MIC [43] | MIC [44]
0.008 µg/mL: MIC [45]
0.47 mg/kg: ED50 [58]
0.016 µg/mL: MIC [47]
0.5 µg/mL: MIC [19] | MIC [28] | MIC [34] | MIC [35] | MIC [36]
> 128 µg/mL: MIC [61]
2 µg/mL: MIC [18] | MIC [22]
128 µg/mL: MIC [20] | MIC [26] | MIC [32]
0.032 µg/mL: MIC [13]
0.35 mg/kg: ED50 [59]
0.28 mg/kg: ED50 [56]
0.25 µg/mL: MIC [14] | MIC [33] | MIC [38]
